The values that follow come from ChEMBL document CHEMBL3813689, “Discovery of Potent Benzofuran-Derived Diapophytoene Desaturase (CrtN) Inhibitors with Enhanced Oral Bioavailability for the Treatment of Methicillin-Resistant Staphylococcus aureus (MRSA) Infections” (J Med Chem, 2016).

Each structure is given as a SMILES string. The source made the active and inactive calls. The rule behind the calls is not given here.

The test system of test [1] is Staphylococcus aureus. The experiment in a line: Antibacterial activity against Staphylococcus aureus Newman infected Balb/c mouse assessed as reduction of bacterial survival in heart at 5.2 mg, ip bid administered for 4.5 days followed by bacterial infection measured after 5 days. The test is classed as functional. The procedure, abridged: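 Female BALB/c mice, 6–8 weeks, dosed ip with compound in sterile water once and every 12 h for 108 h; water vehicle controls. Challenged 12 h after first dose with 1 × 10^7 CFU Newman by retro-orbital injection. Kidneys and hearts homogenised in PBS/0.1% Triton X-100 and plated on TSA for CFU. n = 13 mice; two-tailed Mann-Whitney.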

The subject of test [2] is Staphylococcus aureus. The experiment in a line: Sensitization of Staphylococcus aureus USA300 LAC to immune clearance in human whole blood assessed as reduction in bacterial survival at 1 uM […] relative to control. The class given is functional.
Test [3] concerns the target T1, 4,4'-diapophytoene desaturase (4,4'-diaponeurosporene-forming) (Staphylococcus aureus (strain Newman)) (UniProt O07855).
T1 sequence (whole entry): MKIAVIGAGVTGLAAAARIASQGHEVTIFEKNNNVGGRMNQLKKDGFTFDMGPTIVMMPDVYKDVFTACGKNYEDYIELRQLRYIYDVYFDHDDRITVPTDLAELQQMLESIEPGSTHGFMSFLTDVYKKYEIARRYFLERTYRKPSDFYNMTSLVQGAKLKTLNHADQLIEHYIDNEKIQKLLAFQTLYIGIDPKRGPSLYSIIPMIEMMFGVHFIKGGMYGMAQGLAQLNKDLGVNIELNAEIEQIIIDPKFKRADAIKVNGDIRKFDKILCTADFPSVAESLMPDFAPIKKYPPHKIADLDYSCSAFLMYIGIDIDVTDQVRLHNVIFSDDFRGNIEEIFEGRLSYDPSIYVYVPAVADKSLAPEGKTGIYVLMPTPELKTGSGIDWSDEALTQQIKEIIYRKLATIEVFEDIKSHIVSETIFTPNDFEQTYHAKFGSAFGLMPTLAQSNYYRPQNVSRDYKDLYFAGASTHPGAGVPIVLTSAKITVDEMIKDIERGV
The note with it: Staphylococcus aureus subsp. aureus str. Newman; 1 uM.

In test [4] the test system is Staphylococcus aureus. Description: Sensitization of methicillin-resistant Staphylococcus aureus Mu50 to immune clearance in human whole blood assessed as bacterial survival at 1 uM measured after 24 hrs (reference value: 16.1%). The class given is functional.
The subject of test [5] is Staphylococcus aureus. The experiment in a line: Sensitization of Staphylococcus aureus Newman to immune clearance in human whole blood assessed as reduction in bacterial survival at 1 uM […] relative to control. The class given is functional.
For test [6], the system named is Staphylococcus aureus. Description: Sensitization of Staphylococcus aureus Newman to H2O2 assessed as bacterial survival at 1 uM measured after 24 hrs (reference value: 36.2%). The class given is functional.
Test [7] concerns Staphylococcus aureus. The experiment in a line: Antibacterial activity against Staphylococcus aureus USA400 MW2 infected Balb/c mouse assessed as reduction of bacterial survival in kidney at 1.3 mg, ip bid administered for 4.5 days followed by bacterial infection measured after 5 days. The test is classed as functional, organism-based. The procedure, abridged:
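Female BALB/c mice, 6–8 weeks. Compound in sterile water ip once and every 12 h for 108 h, total 50 or 200 mg/kg; water controls. Infected 12 h after first dose with 4 × 10^7 CFU USA400 MW2 (100 µL). Killed 5 days post infection; liver or kidney CFU counted on TSA after homogenising in PBS/0.1% Triton X-100. n = 13; two-tailed Mann-Whitney.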

For the compound `CN(C/C=C/c1ccc(C(F)(F)F)cc1)Cc1cccc2ccoc12.Cl`, the Activity in test [1] was 1.01 deltalog10CFU. Also, the results for the “fold change (FC)” value in test [2] and in test [5] were 10 and 33, respectively. In test [3], the inhibition entry was “Active”. The survival at 1 µM was 3% in test [4] and 1.2% in test [6]. Moreover, in test [7], the result was Active.
